Results published in ChEMBL document CHEMBL4699415, “Synthesis and anti-HBV activity of carbocyclic nucleoside hybrids with salient features of entecavir and aristeromycin” (RSC Med Chem, 2020).
pIC50: −log10 of the molar value.

Columns and labels:
Hepatitis B virus = assay: Antiviral activity against Hepatitis B virus infected in human HepG2.2.15.7 assessed as reduction in HBV DNA level incubated for 9 days media replaced every 3 days once with test compound by RT-PCR analysis; format: functional, organism-based
In short: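 HepG2.2.15.7 cells, 1 × 10^4 per well, settled 24 h before exposure to a range of concentrations; drug-containing medium renewed every three days. At day nine, supernatant HBV DNA quantified by real-time PCR. IC50 is the concentration giving 50% inhibition of supernatant HBV DNA.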

[1] = Cytotoxicity against human HepG2.2.15.7 cells assessed as reduction in cell viability; format: cell-based
In short: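 HepG2.2.15.7 cells, 1 × 10^4 per well, seeded 24 h, then kept nine days with graded concentrations, medium with drug renewed every three days. Viability read by tetrazolium dye method. CC50 is the concentration reducing viable cells by 50%.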

Row | SMILES | pIC50 (Hepatitis B virus) | CC50 [1]
1 | C=C1[C@@H](n2cc(Br)c3c(N)ncnc32)[C@H](O)[C@H](O)[C@@]1(C)CO | 5.08 | > 100 µM
2 | C=C1[C@@H](n2cc(Cl)c3c(N)ncnc32)[C@H](O)[C@H](O)[C@@]1(C)CO | 4.64 | > 100 µM
3 | C=C1[C@H](CO)[C@@H](O)C[C@@H]1n1cnc2c(=O)[nH]c(N)nc21 [ENTECAVIR] | 9.74 | > 0.1 µM
4 | C=C1[C@@H](n2cc(I)c3c(N)ncnc32)[C@H](O)[C@H](O)[C@@]1(C)CO | 5.47 | 87.5 µM
5 | Nc1ncnc2c1ncn2[C@@H]1C[C@H](CO)[C@@H](O)[C@H]1O [ARISTEROMYCIN] | < 5.52 | > 3 µM
6 | C#Cc1cn([C@@H]2C(=C)[C@](C)(CO)[C@@H](O)[C@H]2O)c2ncnc(N)c12 | 5.20 | > 100 µM
7 | C=C1[C@@H](n2cc(F)c3c(N)ncnc32)[C@H](O)[C@H](O)[C@@]1(C)CO | < 4.00 | > 100 µM
8 | C=Cc1cn([C@@H]2C(=C)[C@](C)(CO)[C@@H](O)[C@H]2O)c2ncnc(N)c12 | < 4.00 | > 100 µM
9 | C=C1[C@@H](n2ccc3c(N)ncnc32)[C@H](O)[C@H](O)[C@@]1(C)CO | < 4.00 | > 100 µM
